Source: PubChem BioAssay (several laboratories)
EP2 mod = modulators of human EP2 prostaglandin E2 receptor. P43116. 260,000 compounds, 0.83% hits. induction, % at 25 µM. EP2-expressing cells, cAMP HTRF FRET, PGE2 co-stimulation. AID 940;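 active = compounds whose cAMP rise, as percent of the full-agonist control response, exceeds 60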;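 also: rat C6 glioma line stably carrying human EP2 under a CMV promoter; the protocol text gives 20 µM as final concentration; 100% = response of wells given 1 µM PGE2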
NR2E3 ag-1 = human photoreceptor-specific nuclear receptor agonism; CHO-S Gal4-NCOR/VP16-NR2E3 two-hybrid, luciferase; inhibition of corepressor binding, % at 3.98 µM; 360,000 compounds, 0.35% hits; AID 602229;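 active = inhibition above the mean of all tested compounds plus 3 SD, cut at about 70% in these data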;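 also: 0% = DMSO with NR2E3 transfected cells and 100% = cells lacking NR2E3 construct; higher means lower luciferase signal from less NR2E3 corepressor binding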
JMJD2C inh = human JMJD2C demethylase inhibition | Q9H3R0 | GST-JMJD2C(1-420) H3K9me3 demethylation, DELFIA europium | inhibition, % at 2.35 µM | 330,000 compounds, 0.069% hits | AID 2099;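 active = more than half of a compound's replicate wells show inhibition beyond 50%, single wells judged on their own value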;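 also: signal counts dimethyl H3K9 product captured on neutravidin plate; 0% = median of DMSO wells and 100% = 0.3 times that DMSO median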
Target sequence (Q9H3R0 1-420 limits assumed): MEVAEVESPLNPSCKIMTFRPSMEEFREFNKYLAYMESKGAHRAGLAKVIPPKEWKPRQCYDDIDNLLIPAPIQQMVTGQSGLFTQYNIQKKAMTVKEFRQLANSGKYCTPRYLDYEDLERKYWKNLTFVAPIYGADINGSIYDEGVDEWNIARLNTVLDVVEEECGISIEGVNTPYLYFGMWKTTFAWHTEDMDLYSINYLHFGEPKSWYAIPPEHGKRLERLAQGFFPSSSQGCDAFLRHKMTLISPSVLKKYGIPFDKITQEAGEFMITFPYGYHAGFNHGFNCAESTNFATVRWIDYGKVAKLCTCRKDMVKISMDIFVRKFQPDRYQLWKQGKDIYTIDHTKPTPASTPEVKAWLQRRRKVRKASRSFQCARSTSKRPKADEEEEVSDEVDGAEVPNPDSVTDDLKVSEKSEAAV
NR2E3 ag-2 = activates human photoreceptor nuclear receptor NR2E3 | Q9Y5X4 | GST-NR2E3/biotin-RetCOR TR-FRET, 1536-well | inhibition of corepressor binding, % at 4.78 µM | 320,000 compounds, 0.12% hits | AID 2300;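 active = percent inhibition above the cutoff of mean plus 3 SD of all tested compounds, set per screening campaign, cut at about 20% in these data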;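 also: 0% = DMSO wells and 100% = biotin wells as full block of FRET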
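Material: NR2E3–RetCOR corepressor complex | Quantity: 1.35 nM GST-tagged NR2E3 final | Schedule: 5 h at 4 °C | Replication: Singlicate compound wells | Reagent: RetCOR corepressor, biotinylated, 7 nM | Controls: Biotin wells as high control, 0.6% DMSO wells as low control | Signal: TR-FRET, Eu(K)-anti-GST donor, streptavidin-D2 acceptor, ex 340, em 617/671 nm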
PGE2 EP2 inh = inhibitors of human EP2 prostaglandin E2 receptor. P43116. C6 glioma cells expressing human EP2, cAMP TR-FRET; cells stimulated with saturating PGE2. inhibition, % at 25 µM. 260,000 compounds, 0.52% hits. AID 1422;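 active = percent inhibition above 40 after rounding to a whole number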;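 also: rat C6 glioma host cells with rolipram phosphodiesterase inhibitor present; the protocol text gives 20 µM as final concentration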
Furin inh = inhibitors of human furin. P09958. purified furin, fluorogenic substrate cleavage. inhibition, % at 20 µM or 30 µM. 220,000 compounds, 0.061% hits; in the data active = inhibition above about 25%
* hit, by the source's call; x = no result given; ! = a repeat was not active. Only some compounds are listed: those with a hit (about 1.3% of all), similar ones and a draw of the others.

SMILES	EP2 mod	NR2E3 ag-1	JMJD2C inh	NR2E3 ag-2	PGE2 EP2 inh	Furin inh
Cc1ccc(C(=O)c2c(C)oc3c2C(=O)C(=O)c2ccccc2-3)cc1	-47.7	-97.8	4.1	9.9	55.5*	5.5
CCC(=O)N1c2ccc(S(=O)(=O)NCCc3ccc(C)cc3)cc2CC1C (stereo unspecified)	x	27.0	-9.2	2.3	x	x
CC1(C)Cc2c(c(N3CCCC3)nc3sc4c(N5CCN(CCO)CC5)ncnc4c23)CO1	30.7	-19.2	-7.5	-3.4	x	8.0
Cc1ccc(F)cc1NC(=O)CN1CCN(C2CCCCC2)CC1	0.9	x	x	x	13.4	x
CCOc1ccc(NC(=O)CSc2nnc3c(n2)[nH]c2ccccc23)cc1	-20.9	x	x	x	10.3	x
COC(=O)COc1ccc(S(=O)(=O)NCC2CCCO2)cc1Cl (stereo unspecified)	2.7	-9.8	5.4	1.5	8.8	31.4*
CC(C)(C)NC(=O)C12CCC(C)(c3nc4ccccc4nc31)C2(C)C (stereo unspecified)	64.5*	9.7	-3.0	-1.6	4.3	-8.7
Cc1cc2ccccc2n2c(SCC(=O)O)nnc12	13.8	x	x	x	24.8	x
Cc1cccc(-n2c(SCC(N)=O)nnc2-c2ccoc2C)c1C	23.4	x	x	x	15.3	x
COc1cc(OC)cc(C(=O)N(Cc2cc3ccc(C)cc3n3nnnc23)C2CCCC2)c1	33.9	x	x	x	5.0	x
Cc1ccc(C)c2[nH]c(=O)c(CN(C(=S)NCc3ccccc3)C3CCCCC3)cc12	63.9*	x	x	x	23.2	x
O=C(O)c1cccc(CSc2nc(-c3ccc(Cl)cc3)cc(C(F)(F)F)n2)c1	63.5*	-13.6	4.8	7.5	11.8	-19.7
CCCn1c(=O)c(C(=O)Nc2ccccc2C)c(O)c2ccccc21	x	-14.8	1.4	-3.9	x	x
C[C@@]12CC[C@@H]3[C@H](CCC4=CC(=O)CC[C@]43C)[C@H]1CC[C@H]2C(=O)Cn1cnc2c(=S)nc[nH]c21	11.2	x	x	x	40.8*	x
CCC(=O)NC1=C(Cl)C(=O)C(NC(=O)CC)=C(Cl)C1=O	-49.2	2.0	x	x	117.4*	-17.0
COc1ccc(NC(=S)N2CCN(c3nc4c(c(=O)n(C)c(=O)n4C)n3C)CC2)cc1	5.0	x	x	x	32.4	x
O=C(CNCC1CCCO1)Nc1ccccc1N1CCCCCC1 (stereo unspecified)	62.0*	-23.0	1.6	-2.8	3.8	-16.0
COc1cnc(-c2ccccc2)nc1Sc1ccccc1	41.4	-16.4	1.9	2.8	2.8	-29.7
CCN(CC)C(=O)c1sc2[nH]c(=S)n(-c3ccccc3)c(=O)c2c1C	60.7*	-5.7	0.1	3.5	9.8	-7.1
CCC(c1nnnn1C(C)(C)C)N(CCc1ccccc1C)Cc1cc2cc(C)ccc2[nH]c1=O (stereo unspecified)	64.9*	x	x	x	16.1	x
COc1cc2cc3c(N)c(C(=O)Nc4ccc5c(c4)OCCO5)sc3nc2cc1OC	-39.2	x	x	x	16.2	x
COc1ccc(C(=O)N2CCc3c(nc(C)[nH]c3=O)C2)cc1Cn1cccn1	3.5	x	x	x	13.1	x
COc1cc(OC)c(-c2nc(-c3ccccc3)no2)cc1OC	20.4	x	x	x	7.6	x
COc1ccc(CCNC(=O)c2nnn(-c3ccccc3OC)c2N)cc1OC	2.7	-4.8	-7.6	-2.2	-1.0	-21.7
CC1=NOC(=O)/C1=C/c1ccc(O)c(Br)c1	x	-7.3	6.8	2.9	x	x
SMILES	EP2 mod	NR2E3 ag-1	JMJD2C inh	NR2E3 ag-2	PGE2 EP2 inh	Furin inh
Cc1ccc(C(=O)O)cc1NC(=S)NC(=O)c1ccc(-c2ccc(Cl)cc2)o1	89.0*	-30.9	4.0	1.5	7.3	-5.6
OC1C2(Cc3ccccc3)CN3CCN(C2)CC1(Cc1ccccc1)C3 (stereo unspecified)	x	-4.7	13.9	0.0	14.7	2.0
O=C(Nc1ccc(NC(=O)c2ccco2)nc1)c1ccco1	-16.3	-98.2	3.4	-3.9	5.9	-13.8
O=C(N/N=C/c1cccc(O)c1)c1cc(-c2ccc3c(c2)OCO3)n[nH]1	-76.6	-47.1	-24.5	-1.0	64.2*	-14.1
O=C(Nc1nnc(-c2ccco2)s1)c1ccccc1	32.2	-95.9	2.2	2.1	46.2*	-13.2
CN(c1ccc(C(=O)O)cc1)S(=O)(=O)c1ccccc1	17.6	-8.1	64.8*	1.8	12.0	-27.9
COc1ccc(S(=O)(=O)Nc2cccc3c2O[C@H](CN(C)Cc2ccc(C(=O)O)cc2)[C@@H](C)CN([C@H](C)CO)C3=O)cc1	x	-25.2	58.2*	x	x	x
Nc1nc2c(Cl)c(Cl)ccc2s1	-83.9	x	x	x	60.5*	x
CN(C1=C(N2CCCCC2)C(=O)c2ccccc2C1=O)c1ccccc1	63.5*	-14.5	14.1	-1.1	7.2	-25.4
CCOc1ccc(N(Cc2cc3cc(OC)ccc3[nH]c2=O)C(=O)CC)cc1	-8.0	x	x	x	11.9	x
CCCN1/C(=C2/SC(=S)N(CC)C2=O)C=Cc2ccccc21	62.6*	-13.7	-29.8	1.0	10.6	-9.3
O=C(C(=O)N1CCCc2ccccc21)N1CCCc2ccccc21	5.0	-8.2	-12.7	1.4	7.0	-5.1
C#CCN1C(=O)C2C(C(=O)NC)C3(C)C=CC2(O3)C1C(=O)NC1CCCC1 (stereo unspecified)	-3.5	x	x	x	6.9	x
COc1ccccc1C(=O)Nc1nnc(-c2ccco2)s1	-6.3	-132.9	-20.4	6.7	43.6*	-16.1
Cc1n(CCO)c2cc(Cl)c(Cl)cc2[n+]1CCO	-7.0	x	x	x	5.4	x
CC[C@@]1(O)C(=O)OCc2c1cc1n(c2=O)Cc2cc3c(CN(C)C)c(O)ccc3nc2-1	21.9	43.6	-25.5	14.5	58.4*!	x
O=C(NCC1CCCO1)c1ccc(F)c(F)c1 (stereo unspecified)	-26.4	x	x	x	4.7	x
COc1cc2cc(C#N)c(SCC(=O)N3CCN(c4ccccc4)CC3)nc2cc1OC	15.4	x	x	x	7.8	x
COc1ccc(NC(=O)/C(Cl)=C(/Cl)S(=O)Cc2ccccc2Cl)cn1 (stereo unspecified)	-81.1	x	x	x	51.5*	-9.1
O=C(NC(=S)Nc1cccc(Cl)c1N1CCCCC1)c1ccc2c(c1)OCCO2	1.9	-0.6	0.1	0.4	4.5	-4.5
O=C(CSc1nc2ccccc2n1CC(=O)N1CCOCC1)NCCc1ccccc1	-14.8	x	x	x	3.5	x
CCN1C(=O)c2cccc3c(S(=O)(=O)Cl)ccc1c23	-8.7	x	x	x	10.1	x
Cc1ccc(-c2cc(N)c(=O)n(CC(=O)N3CCCCCC3)n2)o1	-69.7	x	x	x	8.1	x
COC(=O)C1=C(C)N(CCc2cc(OC)c(OC)c(OC)c2)C(=O)N[C@H]1c1cccs1	-0.5	x	56.1*	4.6	x	-12.0
CC(C)c1nc(SCC(=O)c2ccc(F)cc2)c2ccccc2n1	62.6*	8.3	-2.7	-0.2	8.2	-18.3
Cc1ccc2c3c(c(SCC(=O)NCc4ccco4)nc2c1)CCCC3	43.3	x	x	x	7.5	x
CCC(=O)Nc1nc2c(Cl)c(Cl)ccc2s1	-76.7	x	x	x	66.8*	x
CCc1ccc2c(c1)C1(SC(NC(C)=O)=NN1C(C)=O)C(=O)N2C(C)=O (stereo unspecified)	11.4	x	x	x	10.3	x
COc1ccc(C)cc1NC(=O)N1CCCc2ccccc21	61.4*	13.2	0.3	-0.1	2.4	-28.8
